In the library only some 4.8% were active in any assay of this set; here they are far more common.
PAFAH2 inh: PAFAH2 enzyme inhibitors, primary screen, biochemical, fluorescence polarization, human; inhibition, % at 3.39 µM; Platelet-activating factor acetylhydrolase 2, cytoplasmic (Homo sapiens), Q99487; 0.99% of 340,000 active; recombinant PAFAH2, FP-rhodamine activity probe;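 active means inhibition above the mean over all tested compounds plus 3 SD, cut at about 30% in these data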;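 further: inhibitors block probe labeling of enzyme so polarization drops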
GRIN3A LBD mod: binders of NR3A ligand-binding domain, primary screen, biophysical, differential scanning fluorimetry, uHTS; Glutamate receptor ionotropic, NMDA 3A (GRIN3A) ligand-binding domain; NR3A LBD differential scanning fluorimetry, Tm shift; 0% = protein alone, 100% = glycine-bound protein; Tm shift relative to glycine control, % at 25 µM; 2.5% of 340,000 active;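 active means melting temperature shift of at least 10% of the positive control shift, at one fixed dose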
pPAFAH inh: pPAFAH enzyme inhibitors, primary screen, biochemical, fluorescence polarization, human; inhibition, % at 3.39 µM; recombinant pPAFAH, FP-rhodamine probe fluorescence polarization; 1.5% of 330,000 active; Platelet-activating factor acetylhydrolase (Homo sapiens), Q13093;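 active means inhibition above the mean inhibition across the screen plus 3 SD, cut at about 25% in these data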;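 further: inhibitors block binding of the rhodamine activity-based probe so polarization drops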
Target sequence (Q13093 whole entry, looked up): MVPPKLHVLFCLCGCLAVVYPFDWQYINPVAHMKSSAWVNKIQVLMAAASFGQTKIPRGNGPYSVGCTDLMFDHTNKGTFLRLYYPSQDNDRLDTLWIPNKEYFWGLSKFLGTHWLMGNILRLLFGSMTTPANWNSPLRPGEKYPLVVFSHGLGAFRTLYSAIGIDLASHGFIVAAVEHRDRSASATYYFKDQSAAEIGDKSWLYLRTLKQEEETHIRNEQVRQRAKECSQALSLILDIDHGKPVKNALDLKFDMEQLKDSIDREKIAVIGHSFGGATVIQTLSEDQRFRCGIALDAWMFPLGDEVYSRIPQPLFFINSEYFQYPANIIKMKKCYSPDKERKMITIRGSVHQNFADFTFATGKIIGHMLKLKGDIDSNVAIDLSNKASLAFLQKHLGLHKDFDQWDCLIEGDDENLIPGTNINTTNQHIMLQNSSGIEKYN
UCH37 DUB inh: inhibitors of human UCH37 deubiquitinase, primary screen, biochemical, Ub-AMC cleavage, fluorescence. Ubiquitin carboxyl-terminal hydrolase isozyme L5 (Homo sapiens), Q9Y5K5. purified proteasome/UCH37. inhibition, % (concentration not given with the values). 0.33% of 330,000 active. AID 588478, 2011;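 active means mean inhibition over replicate wells above about 20%, limit read from the data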
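System: Proteasome-associated human UCH37 deubiquitinase; Input: 0.15 nM proteasome in added enzyme buffer; Also added: Ub-AMC substrate from 1 µM stock; Incubation: 30 min compound-proteasome preincubation then 25 min substrate reaction, room temperature; Detection: fluorescence, ex 355 nm, em 460 nm; Read-out: % inhibition of Ub-AMC cleavage fluorescence; Benchmarks: no-proteasome and no-compound wells.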
PAFAH1B2 FP inh: PAFAH1B2 enzyme inhibitors, primary screen, biochemical, fluorescence polarization, human. recombinant PAFAH1B2, FP-rhodamine activity probe. Platelet-activating factor acetylhydrolase IB subunit alpha2 (Homo sapiens), P68402. 1.2% of 340,000 active. inhibition, % at 3.39 µM;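 active means inhibition above the mean of all tested compounds plus 3 SD, cut at about 24% in these data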
PAFAH1B3 inh: PAFAH1B3 enzyme inhibitors, primary screen, biochemical, fluorescence polarization, human | Platelet-activating factor acetylhydrolase IB subunit alpha1 (Homo sapiens), Q15102 | recombinant PAFAH1B3, FP-rhodamine probe | inhibition, % at 3.39 µM | 0.28% of 340,000 active | AID 492972, 2010;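 active means inhibition above the screen-wide average of all tested compounds plus 3 SD, cut at about 25% in these data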
Target sequence (Q15102 whole entry, looked up): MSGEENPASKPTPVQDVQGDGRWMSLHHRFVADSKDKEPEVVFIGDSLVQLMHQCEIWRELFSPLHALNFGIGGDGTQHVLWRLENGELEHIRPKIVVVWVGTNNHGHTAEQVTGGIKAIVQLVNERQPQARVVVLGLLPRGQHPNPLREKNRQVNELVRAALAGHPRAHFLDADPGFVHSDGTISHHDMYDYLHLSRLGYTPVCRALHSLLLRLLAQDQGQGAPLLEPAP
PAFAH2 FP conf: PAFAH2 enzyme inhibitors, confirmation, biochemical, fluorescence polarization, human | shares compounds with PAFAH2 inh | recombinant PAFAH2, FP-rhodamine activity probe | inhibition, % at 3.39 µM | 65% of 2,300 active;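 active means mean inhibition over three repeats above a set limit taken from the earlier primary screen, cut at about 30% in these data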;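 further: inhibitor blocks binding of rhodamine activity probe so polarization falls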
A number is an active result; – = inactive; · = no result shown.

SMILES | PAFAH2 inh | GRIN3A LBD mod | pPAFAH inh | UCH37 DUB inh | PAFAH1B2 FP inh | PAFAH1B3 inh | PAFAH2 FP conf
CC(=O)NC(Cc1c[nH]c2ccccc12)C(=O)NCc1ccc2c(c1)OCO2 (centres undefined) | – | – | – | – | – | – | ·
CCOc1ccc(C(=O)NCC(=O)OCC(=O)NC2CCCC2)cc1 | 36.3 | – | – | – | – | – | –
Cc1ccc(NC(=O)CCC(=O)NN=Cc2ccccc2O)cc1 | · | · | · | – | · | · | ·
Cc1ccc(S(=O)(=O)N2CCOCC2)cc1NC(=O)COC(=O)c1ccc(OCc2c(C)noc2C)cc1 | 43.7 | – | – | – | – | – | 50.6
CCC(=NNS(=O)(=O)c1ccc(C)cc1)c1ccco1 | · | · | · | – | · | · | ·
COc1ccc(CC(=O)NN=Cc2cccn2-c2ccc([N+](=O)[O-])cc2)cc1OC | · | · | · | – | · | · | ·
CC(NC(=O)COC(=O)/C=C/c1ccc(Cl)cc1)c1ccccc1 (centres undefined) | 31 | – | – | – | – | – | –
O=C(CN(Cc1cccs1)C(=O)CNS(=O)(=O)c1ccc(Cl)cc1)NCc1ccco1 | 30.5 | – | – | – | – | – | –
Cc1cc(OC(C)C(=O)NN=CCC(C)c2ccccc2)ccc1Cl (centres undefined) | · | · | · | – | · | · | ·
O=C1C(=Cc2ccco2)CCC1=Cc1ccco1 | 56.0 | – | · | – | – | – | –
O=C1c2ccccc2-n2c1nc1ccccc1c2=O | 31.8 | – | – | – | – | – | –
CN1/C(=C\C(=O)COC(=O)c2ccco2)C(C)(C)c2ccccc21 | 33 | – | – | – | – | – | 37
COc1cc(/C=C/C(=O)c2c(O)ccc3c(C)cc(=O)oc23)ccc1O | – | – | – | – | – | – | ·
Cc1ccc(CN2CCN(N=Cc3ccc(C(=O)O)cc3)CC2)cc1 | · | · | · | – | · | · | ·
CC(CCc1ccccc1)NC(=O)COC(=O)c1cccs1 (centres undefined) | 60.4 | – | – | – | – | – | 44.1
CCOC(=O)c1c(C)[nH]c(C(=O)OCC(=O)Nc2ccccc2)c1C | 34.5 | – | – | – | – | – | 33.5
CC(=O)c1c(C)[nH]c(C(=O)OCC(=O)NCC(C)C)c1C | 31.1 | – | – | – | – | – | –
COc1ccc(C(=O)NN=C(C)c2cccc(NC(=O)c3ccc(F)cc3)c2)c(OC)c1 | · | · | · | – | · | · | ·
CCOc1ccc(C(=O)OCc2nnc(-c3cccs3)o2)cc1OC | 84.6 | – | – | – | – | – | 79.3
CC(=N/N=C1/NC(=O)CC(C(=O)O)S1)c1ccccc1 (centres undefined) | · | · | · | – | · | · | ·
COC(=O)c1ccccc1S(=O)(=O)NNC(=O)Nc1ccccc1 | 34.4 | – | – | – | – | – | –
COc1cccc(/C=C/C(=O)OCC(=O)Nc2cccc(S(=O)(=O)N3CCOCC3)c2)c1OC | 59 | – | – | – | – | – | 58
CC(CC(=O)NCc1ccc(Cl)cc1)=NNC(=O)c1ccccc1F | · | · | · | – | · | · | ·
CCOc1ncccc1C(=O)OCc1nnc(-c2ccccc2)o1 | 47.1 | – | – | – | – | – | 45.1
NC(=NOC(=O)c1ccc(Cl)cc1[N+](=O)[O-])c1ccccn1 | · | · | · | – | · | · | ·
SMILES | PAFAH2 inh | GRIN3A LBD mod | pPAFAH inh | UCH37 DUB inh | PAFAH1B2 FP inh | PAFAH1B3 inh | PAFAH2 FP conf
CCOC(=O)c1c(N=CC2C(=O)CC(C)(C)CC2=O)sc2c1CCCC2 | · | · | · | – | · | · | ·
Cc1ccc(/C=C/c2onc(C)c2S(=O)(=O)N2CCC(C(=O)NC(C)(C)C)CC2)cc1 | – | – | – | – | – | – | ·
C(=NNCc1ccccc1)c1ccc2nccnc2c1 | · | · | · | – | · | · | ·
CC/C(=N/OC(=O)c1cccc(C)c1)C(=O)c1cccs1 | 37.2 | – | – | · | – | – | –
O=C(COC(=O)c1ccco1)Nc1ccccc1 | 68 | – | – | – | – | – | 66
NC(=NOC(=O)c1ccc(Cl)c([N+](=O)[O-])c1)c1ccccc1 | · | · | · | – | · | · | ·
CC(=O)Nc1ccc(NC(=O)C(c2ccccc2)c2ccccc2)cc1 | – | – | – | – | – | – | ·
CN1C[C@@H]2[C@@H]3C(=O)N(Cc4ccccc4)C(=O)[C@@H]3[C@](Cc3ccccc3)(C1=O)N2C(=O)c1ccc(Cl)cc1 | – | – | · | – | – | – | ·
C=CCNC(=O)c1onc(CSc2ccccc2C)c1C(=O)O | 36 | – | – | – | – | – | –
O=C(COC(=O)c1c[nH]c(=O)[nH]c1=O)Nc1cccc([N+](=O)[O-])c1 | 30.8 | – | – | – | – | – | –
CC1Cc2ccccc2N1S(=O)(=O)c1cccc(C(=O)OCC(=O)NCc2ccco2)c1 (centres undefined) | 33 | – | – | – | – | – | –
COc1cccc(/C=C/C(=O)OCC(=O)NCCC2=CCCCC2)c1OC | 66 | – | – | – | – | – | 55
Cc1ccc(S(=O)(=O)N2CCOCC2)cc1C(=O)OCC(=O)Nc1ccc2c(c1)OCO2 | 37.3 | – | – | – | – | – | –
S=c1[nH]nc(-c2cc(-c3ccco3)[nH]n2)n1-c1ccccc1 | – | – | – | – | – | – | ·
CN(C)c1nc2c(c(N)nn2-c2ccc(Cl)cc2)c(=O)o1 | 47.5 | – | – | – | – | – | 40.5
COc1cc(C=NNC2=NS(=O)(=O)c3ccccc32)ccc1OC(C)=O | · | · | · | – | · | · | ·
Cc1ccc(C=NN2C(=S)SC(C)(C)C2N(O)C(=O)Nc2ccc([N+](=O)[O-])cc2)cc1 (centres undefined) | · | · | · | – | · | · | ·
OCCC1CN(Cc2c(F)cccc2Cl)CCN1C1CCCC1 (centres undefined) | – | – | – | – | – | – | ·
NC(=O)c1ccsc1NC(=O)COC(=O)c1ccc(Cl)cc1 | – | – | – | – | – | – | ·
Cc1ccc(S(=O)(=O)N2CCOCC2)cc1NC(=O)COC(=O)c1ccc2c(c1)OCCO2 | 69.9 | – | – | – | – | – | 59.0
O=C(COC(=O)c1ccc2c(c1[N+](=O)[O-])C(=O)c1ccccc1C2=O)NC1CC1 | 35.8 | – | – | – | – | – | –
COc1cccc2cc(C(C)N(CCCN3CCOCC3)C(=S)Nc3ccc(C)c(C)c3)oc12 (centres undefined) | – | – | – | – | – | – | ·
Cc1ccc(C)c(SCC(=O)NNC(=O)c2csc(N3CCOCC3)n2)c1 | 30.3 | – | – | – | – | – | 31.0
CCOc1ncccc1C(=O)OCC(=O)Nc1cc(S(=O)(=O)N(CC)CC)ccc1C | 64.9 | – | – | – | – | – | 49.4
COc1cc(C=NNC(N)=O)cc(Br)c1OCc1ccccc1C | · | · | · | – | · | · | ·

Assay outcomes: PubChem BioAssay, several laboratories
